Screens from PubChem.
Rows were chosen to be rich in hits. Some 4.6% of all compounds tested hit in one or more screens of this group.
TAAR1 agonist: agonists of human TAAR1. actives 0.99% (n = 360,000). AID 624467. activation, % at 3 µM. Q96RJ0. CHO RD-HGA16 TAAR1, Fluo-8 calcium fluorescence; vehicle wells 0%, saturating PEA agonist 100%;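 active = activation above the mean activation of all test compounds in the run plus 3 SD, cut at about 38% in these data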
Target sequence (Q96RJ0 whole entry, looked up): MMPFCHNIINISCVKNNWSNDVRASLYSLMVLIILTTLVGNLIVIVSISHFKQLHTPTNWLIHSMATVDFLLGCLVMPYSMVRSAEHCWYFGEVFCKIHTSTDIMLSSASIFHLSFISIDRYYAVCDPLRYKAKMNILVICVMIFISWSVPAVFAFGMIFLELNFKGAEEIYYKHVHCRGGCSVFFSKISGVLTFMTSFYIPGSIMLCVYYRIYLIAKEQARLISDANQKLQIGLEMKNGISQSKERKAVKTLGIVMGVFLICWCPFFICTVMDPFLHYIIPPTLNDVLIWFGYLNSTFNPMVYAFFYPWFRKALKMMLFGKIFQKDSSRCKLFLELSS
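System: CHO RD-HGA16 cells carrying human TAAR1 plus Gα16; Incubation: 17-24 h seeding, 75 min 37 °C dye, 30 min RT; Measured by: Fluo-8 fluorescence, 5 s baseline then 140 s kinetic read; Control set: DMSO and PEA EC100; Replication: single well for each compound.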
OX1R antag-1: OX1R (human) antagonism; O43613; OX1R-expressing cells, FRET antagonist read-out; inhibition, % at 6.6 µM; actives 1.8% (n = 330,000); AID 485270; in the data active = inhibition mostly above about 38%, no sharp cut-off; inactive = mostly below about 40%;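 note: 0% = agonist challenge alone and 100% = reference antagonist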
CHO parental Ca: counter-screen: ATP calcium response change in parental CHO cells | actives 0.63% (n = 330,000) | inhibition, % at 5.6 µM | parental CHO-K1, ATP-induced calcium, Fluo-8 fluorescence | AID 463079;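 active = inhibition above that plate's mean sample inhibition plus 3 SD, cut at about 26% in these data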;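 note: 0% = ATP-challenged DMSO wells and 100% = DMSO wells without ATP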
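Assay system: untransfected parental CHO cell line. Also added: ATP agonist challenge. Dosing: one dose, 5.6 µM nominal. Measured by: Fluo-8 fluorescence. Read-out: % inhibition. Benchmarks: ATP wells versus no-ATP DMSO wells. Repeats: no replicates.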
OX1R antag-2: human HCRTR1 antagonism | O43613 | CHO/OX1R cells, Fluo-8 calcium fluorescence, orexin A | inhibition, % at 5 µM | actives 0.43% (n = 330,000);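 active = inhibition above its plate's threshold, mean inhibition of all tested compounds on the plate plus 3 SD, cut at about 37% in these data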;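 note: 0% = orexin A challenge wells and 100% = SB-334867-A antagonist wells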
GPR7 antagonist: antagonists of human GPR7 (neuropeptides B/W receptor 1); P48145; GPR7-expressing cells, fluorescence antagonist assay; inhibition, % at 4.4 µM; actives 1.1% (n = 290,000); AID 1861; in the data active = inhibition above about 16%, passing the limit was not always enough;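 note: cells stimulated with the agonist NPW; 0% = agonist with vehicle and 100% = vehicle without agonist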
Target sequence (P48145 whole entry, looked up): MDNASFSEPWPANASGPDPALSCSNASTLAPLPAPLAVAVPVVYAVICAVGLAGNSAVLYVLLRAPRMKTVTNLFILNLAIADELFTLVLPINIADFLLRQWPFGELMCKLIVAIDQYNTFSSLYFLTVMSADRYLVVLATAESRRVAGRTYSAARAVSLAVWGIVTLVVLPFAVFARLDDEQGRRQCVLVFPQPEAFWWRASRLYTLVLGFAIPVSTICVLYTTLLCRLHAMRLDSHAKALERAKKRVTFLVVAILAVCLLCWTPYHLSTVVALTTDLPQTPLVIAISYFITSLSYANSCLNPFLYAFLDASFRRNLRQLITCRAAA
TAAR1 antagonist: antagonists of human TAAR1; CHO RD-HGA16 TAAR1, Fluo-8 calcium fluorescence, antagonist; actives 1.5% (n = 360,000); inhibition, % at 3 µM;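 active = inhibition above a per-plate cutoff, the mean inhibition of test compounds on that plate plus 3 SD, cut at about 49% in these data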;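 note: 0% = DMSO plus EC80 beta-PEA response and 100% = DMSO alone without agonist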
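Assay system: RD-HGA16 CHO cells with stable hTAAR1 and Gα16 / Reagent: EC80 β-phenethylamine stimulus / Doses: 3 µM, single point / Timing: dye loading 75 min at 37 °C, then 30 min room temperature / Measured by: Fluo-8 intracellular calcium dye fluorescence, real-time kinetic reads / Controls: vehicle wells and EC80 agonist wells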
nonsel antag count: nonselective antagonist in TAAR1 antagonist counter-screen; shares compounds with TAAR1 antagonist; counterscreen cell line, calcium fluorescence, antagonist mode; inhibition, % at 3 µM; actives 77% (n = 2,400); in the data active = inhibition above about 22%;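 note: CHO-Ga16 host cells stimulated with ATP at an EC80 level; 0% = agonist EC80 plus vehicle and 100% = vehicle without agonist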
TAAR1 ant conf: human TAAR1 antagonism, confirmed; TAAR1-expressing cells, fluorescence antagonist read-out; inhibition, % at 3 µM; shares compounds with TAAR1 antagonist; actives 40% (n = 2,400); in the data active = inhibition above about 49%;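 note: CHO-Ga16 host cells challenged with agonist PEA near its EC80; 0% = agonist at EC80 plus vehicle and 100% = vehicle with no agonist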
Ga16 nonsel ag: nonselective Ga16 agonist in TAAR1 antagonist counter-screen; Ga16-expressing cells, calcium fluorescence, agonist counterscreen; AID 651953; actives 18% (n = 2,400); shares compounds with TAAR1 antagonist; activation, % at 3 µM; in the data active = activation above about 12%;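 note: 0% = vehicle wells and 100% = saturating stimulus response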
TAAR1 ag count: activates human TAAR1 in antagonist counter-screen | actives 2% (n = 2,400) | activation, % at 3 µM | AID 651955 | shares compounds with TAAR1 antagonist | hTAAR1 cell line, fluorescence activation, agonist mode; in the data active = activation above about 37%;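 note: CHO cells stably expressing TAAR1 with calcium dye readout; 0% = DMSO vehicle and 100% = full agonist response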
* hit, by the source's call; nt = no result shown.

SMILES	TAAR1 agonist	OX1R antag-1	CHO parental Ca	OX1R antag-2	GPR7 antagonist	TAAR1 antagonist	nonsel antag count	TAAR1 ant conf	Ga16 nonsel ag	TAAR1 ag count
Cc1ccc(C(=O)NCCOc2cccc3cccnc23)cc1Cl	24	31	-20	-27	-15	-23	nt	nt	nt	nt
Cc1ccccc1NS(=O)(=O)c1nnc(NC(=O)c2ccc(Cl)cc2)s1	6	39	3	10	2	14	nt	nt	nt	nt
CN1CCc2nc3ccccc3c(C(=O)OCC(=O)N(CCC#N)c3ccccc3)c2C1	17	37	-17	-39	-1	51*	23*	47	8	10
COC(=O)[C@@]12C[C@@H](CC(=O)NCCC(C)C)C(=O)N(Cc3ccco3)C1=CCC(C)(C)C2	0	nt	nt	nt	nt	-14	nt	nt	nt	nt
CS(=O)(=O)c1ccccc1C(=O)Nc1ccc(-c2nc3ccccc3[nH]2)cc1	4	15	-15	-11	6	15	nt	nt	nt	nt
COc1ccc(NC(=O)CCSc2cc(C)c3ccccc3n2)cc1	-5	21	-27	-14	9	-15	nt	nt	nt	nt
COc1ccc2nc(-c3ccc(CN4CCC5(CC4)CNc4ccccc45)cc3)c(-c3ccccc3)nc2c1	0	nt	nt	nt	nt	0	nt	nt	nt	nt
COc1cccc(N2CCN(C3CCCC(C)C3)CC2)c1 (centres undefined)	nt	7	-13	-24	-7	nt	nt	nt	nt	nt
O=C1CCCc2c1cc(C(=O)Nc1ccc(Br)cn1)c(=O)n2-c1ccccc1	11	7	-16	-32	-11	106*	1	-3	2	-1
COc1ccc(CC(=O)Nc2nc(-c3cc(OC)ccc3OC)cs2)cc1	12	25	-23	-21	-12	55*	22*	34	7	2
Cc1ccc(C)c(-c2cc(C(=O)Nc3cccnc3)c3ccccc3n2)c1	4	38	-16	-26	-17	61*	25*	49*	13*	18
O=C(Nc1cccc(S(=O)(=O)N2CCCCCC2)c1)c1cncc(Br)c1	10	9	-22	-35	nt	61*	37*	53*	11	15
CCOc1ccccc1N1CC(O)=C(c2nc3ccccc3s2)C1=N	23	11	-9	20	14	66*	26*	41	12*	10
Cc1nc2ccccc2c(=O)n1/N=C/c1cn[nH]c1-c1ccccc1	15	2	-25	-33	-4	58*	27*	36	7	8
CCOCCCNC(=O)C(c1ccc(C)cc1)N(Cc1cccs1)C(=O)c1ccccn1 (centres undefined)	18	10	-14	-4	-15	61*	30*	55*	12*	13
O=C(O)c1ccc(-c2nc(-c3ccccc3)cs2)cc1	0	13	0	-6	-1	10	nt	nt	nt	nt
CCN(CC)C(=O)CN1C(=O)/C(=C/c2ccccc2)SC1=S	7	15	-12	-29	1	-27	nt	nt	nt	nt
Cc1cc(=O)n2[nH]c(-c3ccccc3)cc2n1	3	30	-6	-25	5	-18	nt	nt	nt	nt
COc1ccc2c(=O)c(-c3nc(C)cs3)coc2c1	7	24	-17	-19	-13	-15	nt	nt	nt	nt
CC(=O)Nc1ccc(Nc2nc(-c3ccccc3)nc3ccccc23)cc1	21	29	4	-19	-1	59*	34*	56*	8	6
Cc1c(C(=O)Nc2cccc([N+](=O)[O-])c2)csc1-c1ccccc1	14	72*	-4	9	1	81*	37*	54*	4	-2
O=C(c1ccc(NS(=O)(=O)c2ccc(F)cc2)cc1)N1CCCCC1	4	14	0	2	nt	-6	nt	nt	nt	nt
CN(C)S(=O)(=O)c1cc(NC(=O)COC(=O)CC2Sc3ccccc3NC2=O)ccc1Cl (centres undefined)	22	14	-11	0	nt	62*	31*	38	9	5
COC(=O)c1ccc(Cn2c(C)c(C(=O)NCc3ccc([N+](=O)[O-])cc3)sc2=O)o1	21	nt	nt	nt	nt	38	nt	nt	nt	nt
CCCNc1c(F)c(F)c2c(C)c3ccccc3nc2c1F	15	24	-2	18	-7	27	nt	nt	nt	nt
SMILES	TAAR1 agonist	OX1R antag-1	CHO parental Ca	OX1R antag-2	GPR7 antagonist	TAAR1 antagonist	nonsel antag count	TAAR1 ant conf	Ga16 nonsel ag	TAAR1 ag count
CCn1c2ccccc2c2cc(NC(=O)c3coc(=O)c(Br)c3)ccc21	5	15	-4	-16	-14	105*	16	18	5	5
O=C(Nc1ccc2oc(-c3cccnc3)nc2c1)c1cccnc1	9	24	3	-38	-8	12	nt	nt	nt	nt
C=CC[C@H](CC(=O)NCCO)C(=O)N[C@H](COC(=O)[C@H](CC=C)CC(=O)OC(C)(C)C)Cc1c[nH]c2ccccc12	10	4	-25	-10	nt	49*	21	41	7	8
COc1ccc(C(=O)N/N=C/c2ccc(OC)c(OS(=O)(=O)c3ccccc3)c2)cc1	4	9	-14	-33	-3	71*	19	33	5	0
O=C(CSc1cn(CCNC(=O)c2ccccc2F)c2ccccc12)NCC1CCCO1 (centres undefined)	5	21	-22	6	-9	-15	nt	nt	nt	nt
O=C(C[C@H]1C/C=C\CC[C@H](Cc2ccc(F)cc2)C(=O)O[C@@H](c2ccccc2)CNC1=O)N[C@@H](CO)Cc1ccccc1	33	10	-16	-11	nt	59*	35*	49*	10	12
COC(=O)c1cc(Nc2cc(C)c3c(O)cccc3n2)cc(C(=O)OC)c1	9	27	-13	-25	-19	63*	24*	37	5	15
COCCNC(=O)c1ccc(-c2ccc(OC)cc2C)c2ccoc12	0	nt	nt	nt	nt	-50	nt	nt	nt	nt
CC(=O)Nc1ccc(S(=O)(=O)N(Cc2ccco2)Cc2cc3ccccc3[nH]c2=O)cc1	19	39*	-27	-13	-8	73*	27*	57*	9	11
CN(C(=O)c1sc2nc(N3CCOCC3)c3c(c2c1N)CCCC3)c1ccccc1	8	38	-20	-28	-4	59*	19	35	8	12
CCCCSc1cc(=O)[nH]c(N)n1	6	5	-3	-15	-8	-24	nt	nt	nt	nt
